Screening results from PubChem BioAssay.
Most compounds without a hit are left out; they make up all but 2.4% or so of the library.
Runt-CBFb FRET = blocks binding of human RUNX1 Runt domain to CBFb. Q01196+Q13951. Cerulean-Runt/Venus-CBFb FRET ratio 530/480, 1 h. inhibition, % at 20 µM. 220,000 compounds, 0.46% hits. AID 1496;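 active = inhibition over about 50% at 20 µM in the single-dose screen, limit read from the data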
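Schedule: protein complex preformed 1 h, compound exposure 1 h, room temperature, dark; test system: Cerulean-labeled Runt domain protein; amount: 100 nM per protein; buffer or medium: Tris 50 mM pH 7.5, KCl, K2SO4, 0.01% BSA; read-out: loss of energy transfer signal; detection: FRET fluorescence; controls: 5 µM unlabeled CBFb as full-inhibition high control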
Runt-SMMHC FRET = inhibitors of human RUNX1 Runt domain binding to CBFb-SMMHC; Q01196+Q13951; Cerulean-Runt/Venus-CBFb-SMMHC FRET ratio 530/480, 1 h; inhibition, % at 20 µM; 220,000 compounds, 0.74% hits; AID 1434;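 active = mean inhibition across duplicate retests at 20 µM reaching about 50%, limit read from the data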;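 also: inhibitors lower the FRET ratio by blocking Runt binding to CBFb-SMMHC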
RanGTP-Impb inh = disruptors of Ran-importin-beta complex formation – biochemical, FRET, CFP-Ran, YFP-importin-beta, homogeneous, primary screen; cell-free CFP-Ran/YFP-importin-beta FRET ratio; 300,000 compounds, 1.1% hits; AID 2216; inhibition, % (no concentration beside the values);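 active = more than half of the replicate wells show a fall in the fluorescence ratio signal beyond about 16%, limit read from the data, passing the limit was not always enough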
LANA-H2B inh = blocks KSHV LANA binding to histone H2A/H2B | cell-free LANA-H2A/H2B peptide, fluorescence polarization | inhibition, % (test concentration not listed) | 320,000 compounds, 0.6% hits; in the data active = inhibition mostly above about 10%, no sharp cut-off; inactive = mostly below about 6.7%
EBV gp42 inh = inhibitors of Epstein-Barr virus glycoprotein 42. Q1HVG2. Fluorescence polarization binding assay, mP read-out. inhibition, % (tested at 21.74 µM). 220,000 compounds, 0.42% hits. AID 1085; in the data active = inhibition above about 50%
MEX-5 binding = C. elegans MEX-5 TCR-2 RNA binding activity; Q9XUB2; MEX-5/FITC-TCR2 RNA binding, fluorescence polarization; active compounds read low; activity score (negative = inhibition of binding), % at 10 µM; 300,000 compounds, 0.38% hits;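 active = inhibition past about -25% in most replicates, and total fluorescence under double the plate's negative control median, limit read from the data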
Target sequence (Q9XUB2 whole entry, looked up): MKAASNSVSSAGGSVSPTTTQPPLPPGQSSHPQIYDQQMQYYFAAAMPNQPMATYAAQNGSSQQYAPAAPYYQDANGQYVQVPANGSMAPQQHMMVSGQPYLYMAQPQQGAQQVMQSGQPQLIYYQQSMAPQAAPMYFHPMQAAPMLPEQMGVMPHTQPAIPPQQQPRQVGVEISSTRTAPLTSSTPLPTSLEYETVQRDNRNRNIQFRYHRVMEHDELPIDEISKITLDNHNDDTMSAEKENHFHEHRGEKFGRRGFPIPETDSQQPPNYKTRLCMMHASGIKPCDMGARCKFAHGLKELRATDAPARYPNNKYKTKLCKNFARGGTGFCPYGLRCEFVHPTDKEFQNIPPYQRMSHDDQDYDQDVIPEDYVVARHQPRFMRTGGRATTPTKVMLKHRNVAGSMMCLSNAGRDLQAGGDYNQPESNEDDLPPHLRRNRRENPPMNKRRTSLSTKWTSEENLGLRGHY
RUNX1 CBFb TR = disrupts human RUNX1 Runt domain binding to CBFb; AID 1502; shares compounds with Runt-CBFb FRET; TR-FRET RUNX1 Runt domain-CBFb binding; inhibition, % at 20 µM; 480 compounds, 20% hits; in the data active = inhibition above about 40%
Hits are given with their value; 0 = inactive; ? = inconclusive; - = no result shown.

SMILES	Runt-CBFb FRET	Runt-SMMHC FRET	RanGTP-Impb inh	LANA-H2B inh	EBV gp42 inh	MEX-5 binding	RUNX1 CBFb TR
CN(C)CCCNS(=O)(=O)c1ccc(N2CCC(c3ccc(Cl)cc3)=N2)cc1	57	93	27	0	0	0	0
COCCOC(=O)C(C#N)c1nc2ccccc2nc1N1CCN(Cc2ccccc2)CC1 (configuration not stated)	53	97	0	0	0	0	0
O=C1c2ccccc2-c2c1cccc2C(=O)N(CCO)CCO	75	0	0	0	0	0	0
Cc1ccc(CNC(=O)C2CCCN(c3cnccn3)C2)cc1 (configuration not stated)	-	-	0	0	-	0	-
CC(C)Cn1c(-c2cccnc2)nc2c1c(=O)[nH]c(=O)n2CC(C)C	-	-	0	0	-	0	-
C/C(=N\NS(=O)(=O)c1cccc([N+](=O)[O-])c1)c1cccnc1	0	0	?	0	0	0	-
NS(=O)(=O)c1cc(C(=O)N=Nc2c(O)[nH]c3ccccc23)ccc1Cl	0	0	0	0	0	0	-
Cc1ccccc1NC(=O)Cc1nc(COC(=O)CCc2ccccc2)cs1	-	-	-	0	-	-	-
CC(C(=O)NC(=O)NC1CCCCC1)N1CCN(c2ccc(O)cc2)CC1 (configuration not stated)	-	-	-	0	-	-	-
Cc1ccc(-c2[nH]ncc2C(=O)c2ccccc2C)c(O)c1	-	-	0	0	-	0	-
Oc1ccc2ccccc2c1/C=N/Nc1ccccc1	0	0	0	0	0	0	-
Cc1nnc(Sc2cc(NCCO)c([N+](=O)[O-])c3nonc23)s1	52.2	0	0	-	0	0	0
COc1ccc(-c2cc(C(F)(F)F)nc(SCC(=O)N(C)Cc3cn(C)nc3C)n2)cc1OC	0	0	0	0	0	0	-
O=c1[nH]c2ccccc2c(O)c1O	59	57	0	0	0	0	0
CC(C)CC(=O)NN1CCCCC1	75	0	0	0	0	0	58
COc1ccccc1NC(=O)c1cc2cc(Br)ccc2cc1O	0	0	0	0	0	0	-
S=c1nc(-c2cc(Cl)ccc2Cl)[nH][nH]1	57	0	0	0	0	0	0
Cc1cnc(NC(=O)c2ccc3c(c2)C(=O)N(Cc2cccnc2)C3=O)s1	-	-	0	0	-	0	-
COc1cc(C=C2C(=O)c3ccccc3C2=O)ccc1O	0	0	0	0	0	0	-
COc1ccc(-n2c(N)c(C(=O)NCc3ccco3)c3nc4ccccc4nc32)cc1	51	120	37	0	0	0	0
CC(C)C(=O)N(c1ccc2oc(=O)sc2c1)S(=O)(=O)c1ccccc1	58	63	0	0	0	0	0
COc1ccc(C(=O)Oc2ccc3oc(=O)sc3c2)cc1	65	0	0	0	0	0	0
CCCC(=O)N(c1ccc2oc(=O)sc2c1)S(=O)(=O)c1cccs1	63	0	-	0	0	-	0
C=CCNC(=S)N(CC=C)C1CCS(=O)(=O)C1 (configuration not stated)	0	0	0	0	0	0	-
FC(F)Oc1ccc(-c2csc(NNC3=NCCCCC3)n2)cc1	55	0	0	0	0	0	0
SMILES	Runt-CBFb FRET	Runt-SMMHC FRET	RanGTP-Impb inh	LANA-H2B inh	EBV gp42 inh	MEX-5 binding	RUNX1 CBFb TR
CCOc1ccccc1NC(=O)CSc1nnc(CNC(=O)c2c(F)cccc2Cl)o1	-	-	0	0	-	-	-
O=S(=O)(c1ccc(Cl)cc1)c1cnc2ccccc2n1	0	0	0	0	0	0	-
COc1cc(N2C(=O)C=CC2=O)c(OC)cc1Cl	63.6	69.9	?	0	0	0	0
CCOC(=O)C1(Cc2ccccc2C(F)(F)F)CCN(C(=O)c2cc(C(C)=O)n[nH]2)CC1	-	-	0	0	0	0	-
Cn1c(SCc2ccccc2F)nnc1-c1cnccn1	0	0	0	0	0	0	-
Oc1ccc(N=Cc2ccc(-c3cccs3)s2)cc1	69.2	-	28.3	0	0	0	49.9
COC(=O)c1cc(C(=O)c2cc(Cl)ccc2O)coc1=N	0	0	0	0	0	0	-
CCOC(=O)c1c(-c2ccccc2)oc2ccc(OC(C)=O)cc12	51.6	0	0	0	0	0	0
C=CCN1C(=O)/C(=C2/Sc3ccccc3N2C)SC1=Nc1ccccc1C	0	0	0	0	0	0	-
O=C(NCCCN1CCOCC1)c1sc2cc([N+](=O)[O-])ccc2c1Cl	50	0	0	0	0	0	0
N#Cc1c(N)n(-c2cccc(O)c2)c2nc3ccccc3nc12	73	102	27	0	0	0	0
Cc1cc(=O)oc2cc(OCC(=O)N3c4ccccc4NC(=O)C3(C)C)ccc12	-	-	-	0	-	-	-
O=C(Oc1cc2oc(=O)c3c(c2cc1Cl)CCCC3)c1cccs1	76	133	-	0	0	0	0
CCC(=O)Nc1cccc(NC(=S)NC(=O)c2ccccc2C)c1	0	0	0	0	0	0	-
Cc1ccc(Cn2cnc3ccccc32)cc1	54	0	0	0	0	0	0
c1ccc2nc3ccccc3nc2c1	0	0	0	0	0	0	-
CCCC(C)NC1=NCCCCC1 (configuration not stated)	0	0	0	0	0	0	-
O=C(Cn1c(=O)oc2ccccc21)Nc1n[nH]c(=S)s1	54	0	0	0	0	0	63
N#Cc1c2c(c(Nc3ccccc3)n3c1nc1ccccc13)CCC2	54.8	70.5	76.7	0	0	0	0
O=C(Cc1ccc(S(=O)(=O)N2CCOCC2)s1)Nc1cc(C(F)(F)F)ccc1N1CCCC1	-	-	0	0	-	0	-
COC(=O)c1cc(NC(=O)COC(=O)CCc2nc3ccccc3c(=O)[nH]2)cc(C(=O)OC)c1	-	-	-	0	-	-	-
COc1ccc(C2=NOC(Cn3nc(-c4ccccc4)cc3C(=O)NCc3ccccc3OC)C2)cc1 (configuration not stated)	-	-	-	0	-	-	-
CN(C)CCCNc1cc(O)c2ncccc2c1	-	-	-	0	-	-	-
Cc1c(CCC(=O)O)c(=O)n2c([nH]c3ccccc32)c1C#N	0	0	?	0	0	0	-
